17 compounds from ChEMBL document CHEMBL1156417, “Transferable resistance to aminoglycosides by methylation of G1405 in 16S rRNA and to hydrophilic fluoroquinolones by QepA-mediated efflux in Escherichia coli” (2007) can be followed below.

What all share (assay type): functional
Assay [1] relates to Escherichia coli. As to the kind of experiment: Antibacterial activity against Escherichia coli 1540 isolate by […]. The gist of the method:
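Disk diffusion on Mueller-Hinton agar following Comité de l'Antibiogramme de la Société Française de Microbiologie standards; clinical isolate from Belgian hospital screening; strains grown in brain heart infusion broth or agar at 37°C.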
A general note: In agar diffusion tests the substance spreads into inoculated agar from a disc or well.

Assay [2] has as its system Escherichia coli. Briefly: Antibacterial activity against Escherichia coli C600Rif by Etest. The essentials: (§1)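 MIC read by Etest on Mueller-Hinton agar after 24 h incubation. Strains were grown in brain heart infusion broth or on agar at 37°C. C600Rif served as the conjugation recipient and TOP10 as the transformation recipient.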
Assay [3] concerns Escherichia coli. Briefly: Antibacterial activity against Escherichia coli TOP10 containing pIP1206 plasmid by Etest. The gist of the method:
as §1

Assay [4] concerns Escherichia coli. As to the kind of experiment: Antibacterial activity against Escherichia coli C600Rif in presence of 40 ug/ml efflux pump inhibitor 1-(1-naphthylmethyl)-piperazine by Etest.
The test system of assay [5] is Escherichia coli. Briefly: Antibacterial activity against Escherichia coli C600Rif in presence of 50 ug/ml efflux pump inhibitor phenyl-arginine-beta-naphthylamide by Etest.
For assay [6], the system named is Escherichia coli. Briefly: Antibacterial activity against Escherichia coli C600Rif containing pIP1206 plasmid by Etest. The essentials:
as §1

Assay [7] concerns Escherichia coli. As to the kind of experiment: microbe, parasite or virus in culture.
Assay [8] has as its system Escherichia coli. As to the kind of experiment: Antibacterial activity against Escherichia coli C600Rif containing pIP1206 plasmid in presence of 50 ug/ml efflux pump inhibitor phenyl-arginine-beta-naphthylamide by Etest.
Assay [9] deals with Escherichia coli. As to the kind of experiment: Antibacterial activity against Escherichia coli TOP10 by Etest. The essentials:
as §1

For assay [10], the system named is Escherichia coli. Briefly: Antibacterial activity against Escherichia coli TOP10 in presence of 40 ug/ml efflux pump inhibitor 1-(1-naphthylmethyl)-piperazine by Etest.
The subject of assay [11] is Escherichia coli. Briefly: Antibacterial activity against Escherichia coli TOP10 in presence of 50 ug/ml efflux pump inhibitor phenyl-arginine-beta-naphthylamide by Etest.
Assay [12] concerns Escherichia coli. As to the kind of experiment: Antibacterial activity against Escherichia coli TOP10 containing pIP1206 plasmid in presence of 40 ug/ml efflux pump inhibitor 1-(1-naphthylmethyl)-piperazine by Etest.
The test system of assay [13] is Escherichia coli. As to the kind of experiment: Antibacterial activity against Escherichia coli TOP10 containing pIP1206 plasmid in presence of 50 ug/ml efflux pump inhibitor phenyl-arginine-beta-naphthylamide by Etest.
Assay [14] relates to Escherichia coli. As to the kind of experiment: Antibacterial activity against Escherichia coli TOP10 containing pAT851 plasmid by Etest. The gist of the method:
as §1

Assay [15] deals with Escherichia coli. Briefly: Antibacterial activity against Escherichia coli TOP10 containing pAT851 in presence of 40 ug/ml efflux pump inhibitor 1-(1-naphthylmethyl)-piperazine by Etest.
Assay [16] relates to Escherichia coli. Briefly: Antibacterial activity against Escherichia coli TOP10 containing pAT851 in presence of 50 ug/ml efflux pump inhibitor phenyl-arginine-beta-naphthylamide by Etest.

In brackets after ≈: the same amount, converted by molar mass.

Take `NCC[C@H](O)C(=O)N[C@@H]1C[C@H](N)[C@@H](O[C@H]2O[C@H](CN)[C@@H](O)[C@H](O)[C@H]2O)[C@H](O)[C@H]1O[C@H]1O[C@H](CO)[C@@H](O)[C@H](N)[C@H]1O` [AMIKACIN]: in the assay with Escherichia coli [1], the MIC was more than 512 µg/mL.

Take `CC1(C)S[C@@H]2[C@H](NC(=O)[C@H](N)c3ccccc3)C(=O)N2[C@H]1C(=O)O` [AMPICILLIN]: the MIC in the assay with Escherichia coli [1] was more than 256 µg/mL.

As to `CO/N=C(\C(=O)N[C@@H]1C(=O)N2C(C(=O)O)=C(COC(C)=O)CS[C@H]12)c1csc(N)n1` [CEFOTAXIME], the MIC with Escherichia coli [1] was 32 µg/mL (≈ 70.3 µM).

In the case of `O=C(N[C@H](CO)[C@H](O)c1ccc([N+](=O)[O-])cc1)C(Cl)Cl` [CHLORAMPHENICOL], the MIC against Escherichia coli [1] is more than 256 µg/mL.

Turning to `O=C(O)c1cn(C2CC2)c2cc(N3CCNCC3)c(F)cc2c1=O` [CIPROFLOXACIN], the MIC was 0.023 µg/mL (≈ 0.0694 µM) with Escherichia coli [2], more than 32 µg/mL against Escherichia coli [1] and 0.023 µg/mL (≈ 0.0694 µM) in the assay on Escherichia coli [3].

Turning to `COc1c(N2CCNC(C)C2)c(F)cc2c(=O)c(C(=O)O)cn(C3CC3)c12` (centres undefined) [GATIFLOXACIN], the MIC with Escherichia coli [2] was determined as 0.023 µg/mL (≈ 0.0613 µM); in the assay on Escherichia coli [4], 0.016 µg/mL; in the assay on Escherichia coli [5] it was 0.016 µg/mL; against Escherichia coli [6], 0.032 µg/mL (≈ 0.0852 µM); in the assay with Escherichia coli [7], 0.016 µg/mL (≈ 0.0426 µM); with Escherichia coli [8], 0.012 µg/mL. Moreover, the MIC stood at 0.003 µg/mL (≈ 0.00799 µM) in the assay with Escherichia coli [9]; 0.002 µg/mL with Escherichia coli [10]; 0.002 µg/mL in the assay on Escherichia coli [11]; 0.003 µg/mL (≈ 0.00799 µM) in the assay with Escherichia coli [3]; 0.002 µg/mL with Escherichia coli [12]; 0.002 µg/mL in the assay with Escherichia coli [13]. The MIC against Escherichia coli [14] is 0.003 µg/mL (≈ 0.00799 µM); in the assay on Escherichia coli [15], 0.002 µg/mL; in the assay on Escherichia coli [16], 0.002 µg/mL.

Consider `CC[n+]1c(-c2ccccc2)c2cc(N)ccc2c2ccc(N)cc21.[Br-]` [HOMIDIUM BROMIDE], for which the MIC against Escherichia coli [2] was found to be 128 µg/mL; in the assay with Escherichia coli [4], 64 µg/mL; in the assay on Escherichia coli [5], 128 µg/mL; against Escherichia coli [6], 128 µg/mL; against Escherichia coli [7] it was 64 µg/mL; in the assay with Escherichia coli [8], 64 µg/mL. The MIC against Escherichia coli [9] was found to be 128 µg/mL; with Escherichia coli [10] it was 64 µg/mL; in the assay on Escherichia coli [11] it was 64 µg/mL; against Escherichia coli [3] it was 128 µg/mL; in the assay with Escherichia coli [12] it was 64 µg/mL; in the assay with Escherichia coli [13], 64 µg/mL. The MIC with Escherichia coli [14] was 128 µg/mL; with Escherichia coli [15], 64 µg/mL; with Escherichia coli [16], 128 µg/mL.

With `NC[C@H]1O[C@H](O[C@H]2[C@H](O)[C@@H](O[C@H]3O[C@H](CO)[C@@H](O)[C@H](N)[C@H]3O)[C@H](N)C[C@@H]2N)[C@H](O)[C@@H](O)[C@@H]1O` [KANAMYCIN], the MIC in the assay on Escherichia coli [1] is more than 512 µg/mL.

In the case of `C[C@H]1COc2c(N3CCN(C)CC3)c(F)cc3c(=O)c(C(=O)O)cn1c23.C[C@H]1COc2c(N3CCN(C)CC3)c(F)cc3c(=O)c(C(=O)O)cn1c23.O` [LEVOFLOXACIN], the MIC in the assay on Escherichia coli [2] was found to be 0.032 µg/mL; in the assay with Escherichia coli [6] it was 0.032 µg/mL; with Escherichia coli [9] it was 0.006 µg/mL; in the assay with Escherichia coli [3] it was 0.006 µg/mL.

On to `CN(C)c1ccc(O)c2c1C[C@H]1C[C@H]3[C@H](N(C)C)C(O)=C(C(N)=O)C(=O)[C@@]3(O)C(O)=C1C2=O` [MINOCYCLINE], for which, in the assay with Escherichia coli [1], the MIC stood at 16 µg/mL (≈ 35 µM).

For `COc1c(N2C[C@@H]3CCCN[C@@H]3C2)c(F)cc2c(=O)c(C(=O)O)cn(C3CC3)c12` [MOXIFLOXACIN], the MIC with Escherichia coli [2] amounted to 0.064 µg/mL (≈ 0.159 µM); with Escherichia coli [4], 0.032 µg/mL; with Escherichia coli [5], 0.032 µg/mL; against Escherichia coli [6], 0.094 µg/mL (≈ 0.234 µM); in the assay with Escherichia coli [7], 0.032 µg/mL (≈ 0.0797 µM); in the assay with Escherichia coli [8] it was 0.006 µg/mL. Also, the MIC is 0.004 µg/mL (≈ 0.00996 µM) in the assay on Escherichia coli [9]; 0.002 µg/mL in the assay with Escherichia coli [10]; 0.002 µg/mL in the assay with Escherichia coli [11]; 0.006 µg/mL (≈ 0.0149 µM) with Escherichia coli [3]; 0.002 µg/mL with Escherichia coli [12]; 0.002 µg/mL in the assay with Escherichia coli [13]. The MIC in the assay on Escherichia coli [14] came out at 0.004 µg/mL (≈ 0.00996 µM); in the assay on Escherichia coli [15], 0.002 µg/mL; with Escherichia coli [16] it was 0.002 µg/mL.

Turning to `CCn1cc(C(=O)O)c(=O)c2ccc(C)nc21` [NALIDIXIC ACID], the MIC worked out at 2 µg/mL (≈ 8.61 µM) against Escherichia coli [2]; 1.5 µg/mL in the assay on Escherichia coli [4]; 1.5 µg/mL in the assay with Escherichia coli [5]; 2 µg/mL (≈ 8.61 µM) against Escherichia coli [6]; 1.5 µg/mL (≈ 6.46 µM) with Escherichia coli [7]; 1.5 µg/mL in the assay on Escherichia coli [8]. Moreover, the MIC came out at 1.5 µg/mL (≈ 6.46 µM) with Escherichia coli [9]; 1 µg/mL in the assay with Escherichia coli [10]; 1 µg/mL in the assay on Escherichia coli [11]; 1.5 µg/mL (≈ 6.46 µM) against Escherichia coli [3]; 1 µg/mL with Escherichia coli [12]; 1 µg/mL with Escherichia coli [13]. The MIC was found to be 1.5 µg/mL (≈ 6.46 µM) with Escherichia coli [14], 1 µg/mL in the assay with Escherichia coli [15] and 1 µg/mL with Escherichia coli [16].

Compound `CCN[C@@H]1C[C@H](N)[C@@H](O[C@H]2OC(CN)=CC[C@H]2N)[C@H](O)[C@H]1O[C@H]1OC[C@](C)(O)[C@H](NC)[C@H]1O` [NETILMICIN] returned an MIC against Escherichia coli [1] of more than 512 µg/mL.

`CCn1cc(C(=O)O)c(=O)c2cc(F)c(N3CCNCC3)cc21` [NORFLOXACIN]: the MIC came to 0.064 µg/mL (≈ 0.2 µM) against Escherichia coli [2]; 0.047 µg/mL in the assay with Escherichia coli [4]; 0.032 µg/mL in the assay on Escherichia coli [5]; 1.5 µg/mL (≈ 4.7 µM) against Escherichia coli [6]; 0.064 µg/mL (≈ 0.2 µM) with Escherichia coli [7]; 0.047 µg/mL in the assay with Escherichia coli [8]. For the same compound, the MIC against Escherichia coli [9] amounted to 0.032 µg/mL (≈ 0.1 µM); in the assay on Escherichia coli [10], 0.016 µg/mL; in the assay with Escherichia coli [11] it was 0.016 µg/mL; with Escherichia coli [3], 0.38 µg/mL (≈ 1.19 µM); with Escherichia coli [12], 0.016 µg/mL; in the assay on Escherichia coli [13] it was 0.016 µg/mL. For the same compound, the MIC against Escherichia coli [14] turned out to be 0.19 µg/mL (≈ 0.595 µM); with Escherichia coli [15] it was 0.016 µg/mL; in the assay with Escherichia coli [16], 0.016 µg/mL.

For the compound `CCn1cc(C(=O)O)c(=O)c2cc(F)c(N3CCN(C)CC3)cc21` [PEFLOXACIN], the MIC in the assay on Escherichia coli [2] amounted to 0.094 µg/mL (≈ 0.282 µM); in the assay with Escherichia coli [6], 0.094 µg/mL (≈ 0.282 µM); in the assay with Escherichia coli [3] it was 0.023 µg/mL (≈ 0.069 µM).

Consider `CN(C)[C@@H]1C(O)=C(C(N)=O)C(=O)[C@@]2(O)C(O)=C3C(=O)c4c(O)cccc4[C@@](C)(O)[C@H]3C[C@@H]12` [TETRACYCLINE], for which the MIC in the assay with Escherichia coli [1] was more than 256 µg/mL.

Compound `NC[C@H]1O[C@H](O[C@H]2[C@H](O)[C@@H](O[C@H]3O[C@H](CO)[C@@H](O)[C@H](N)[C@H]3O)[C@H](N)C[C@@H]2N)[C@H](N)C[C@@H]1O` [TOBRAMYCIN] registered an MIC in the assay with Escherichia coli [1] of more than 512 µg/mL.
